# Published values pooled from the literature.
# Protocols differ between the studies behind these lines.
# Matrix: plasma
Compound,species,route,dose,setting,Cmax
Cn1cc(-c2ccc(S(=O)(=O)[C@@H]3C[C@@H](C(=O)NC4(C#N)CC4)N(C(=O)C4(C(F)(F)F)CC4)C3)c(C(F)(F)F)c2)cn1,human,oral,3 mg,"single dose, fasted, healthy volunteers",20.8 ng/mL
Cc1ccc(C(=O)N(CCCN)[C@@H](c2oc3cc(Cl)ccc3c(=O)c2Cc2ccccc2)C(C)C)cc1,human,intravenous,6 mg/m²,"single dose, patients, infusion",817 ng/mL
COCCOc1cnc2ccn([C@H](C)c3nnc4c(F)cc(-c5cnn(C)c5)cn34)c(=O)c2c1,human,oral,25 mg,"multiple doses, once daily, patients",600 ng/mL
CO[C@H]1CC[C@H](N2C(=O)CNc3ncc(-c4ccc(C(C)(C)O)nc4)nc32)CC1,human,oral,7.5 mg,patients,45.8 ng/mL
CCn1c(=O)c(-c2cc(NC(=O)Nc3ccccc3)c(F)cc2Br)cc2cnc(NC)cc21,human,oral,100 mg,"single dose, patients",500 ng/mL
CC(C)(Sc1ccncc1-c1ccc(C#N)c2ccccc12)C(=O)O,male human,oral,20 mg,"single dose, fasted, healthy volunteers",384 ng/mL
CCc1nc2c(C)cc(N3CCN(CC(=O)N4CC(O)C4)CC3)cn2c1N(C)c1nc(-c2ccc(F)cc2)c(C#N)s1,human,oral,1000 mg,"single dose, fed, healthy volunteers",11800 ng/mL
Cn1c(=O)oc2ccc(-c3ccc(C[C@@H](C#N)NC(=O)[C@@H]4CNCCCO4)cc3)cc21,male human,oral,15 mg,"single dose, healthy volunteers",202 nM
CO[C@@H]1[C@H](OC(=O)N2CC(CCN3CCOCC3)C2)CC[C@]2(CO2)[C@H]1[C@@]1(C)O[C@@H]1CC=C(C)C,human,subcutaneous,1.2 mg,"single dose, healthy volunteers",7.04 ng/mL
COc1ccc([C@@H]2CN(C(=O)[C@@H](O)CO)C[C@@]2(C)[C@@H](C)O)cc1OC1CN(c2ccc(C)cn2)C1,human,oral,40 mg,"single dose, healthy volunteers",799 ng/mL
COc1cc(C(=O)NC2CCN(C)CC2)c(F)cc1Nc1ncc(C(F)(F)F)c(Oc2cccc3c2C(=O)N(C)C3)n1,human,oral,300 mg,"multiple doses, once daily, steady state, patients",5060 nM
CC(C)(O)c1ccccc1-c1ccc2[nH]c(/C=C/c3ccc(C(F)(F)F)cc3)nc2c1,male human,oral,30 mg,"single dose, fasted, healthy volunteers",91.8 ng/mL
C[C@@]1(c2cc(NC(=O)c3ccc(C#N)cn3)ccc2F)C=CSC(N)=N1,human,oral,3 mg,single dose,17.2 ng/mL
CC(C)n1cc(C#N)c2cc(-n3cc(C(=O)O)cn3)ccc21,human,oral,25 mg,"single dose, fasted, healthy volunteers",978 ng/mL
